The values below come from ChEMBL document CHEMBL4665637, “Inhibition of diverse opportunistic viruses by structurally optimized retrograde trafficking inhibitors” (Bioorg Med Chem, 2019).

pIC50: −log10 of the molar value. Activity calls are given as the source filed them. No cut-off for these calls is given here.

The subject of data set [1] is Vero. The data set is described as follows: Cytotoxicity in African green monkey VERO cells assessed as cell viability at 100 nM incubated for 96 hrs by CellTiter-Glo Luminescent assay. It counts as cell-based. To be noted: chlorocebus sabaeus, 0.1 µM. A digest of the protocol:
(§1)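 Cells in 96-well plates exposed to DMSO or compound at 100 nM or 10 µM for 96 h. Medium then replaced with fresh medium. XTT read as absorbance after 2 h at 37°C with activating reagent; CellTiter-Glo (ATP) read as luminescence. Average of three independent experiments.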
A general note: ATP-based viability assays read luminescence as a measure of living cells.

The subject of data set [2] is NHDF. The data set is described as follows: Cytotoxicity in human NHDF cells assessed as cell viability at 100 nM incubated for 96 hrs by CellTiter-Glo Luminescent assay. The note with it: 0.1 µM. The class given is cell-based. The essentials:
as §1

A short description of data set [3]: Cytotoxicity in mouse BALB/3T3 clone A31 cells assessed as cell viability at 100 nM incubated for 96 hrs by CellTiter-Glo Luminescent assay. The class given is cell-based. To be noted: balb/3t3 clone a31, 96 h, 0.1 µM. The essentials:
as §1

The subject of data set [4] is Vero. Kind of data set: Cytotoxicity in African green monkey VERO cells assessed as cell viability at 100 nM incubated for 96 hrs by XTT Assay. The class given is cell-based. The note with it: chlorocebus sabaeus, 0.1 µM. A digest of the protocol:
as §1

In data set [5] the test system is NHDF. Kind of data set: Cytotoxicity in human NHDF cells assessed as cell viability at 100 nM incubated for 96 hrs by XTT Assay. It counts as cell-based. The note with it: 0.1 µM. The essentials: as §1
A general note: Tetrazolium dyes change colour on reduction, which living cells bring about.

A short description of data set [6]: Cytotoxicity in mouse BALB/3T3 clone A31 cells assessed as cell viability at 10 uM incubated for 96 hrs by CellTiter-Glo Luminescent assay. To be noted: balb/3t3 clone a31, 96 h. The class given is cell-based. A digest of the protocol: as §1
Data set [7] has as its system Vero. Kind of data set: Cytotoxicity in African green monkey VERO cells assessed as cell viability at 10 uM incubated for 96 hrs by CellTiter-Glo Luminescent assay. It counts as cell-based. To be noted: chlorocebus sabaeus, dose […]. The essentials: as §1
For data set [8], the system named is Human betaherpesvirus 5. Kind of data set: Antiviral activity against HCMV infected in human ARPE-19 cells at 7.5 uM measured after 6 days post infection. It counts as functional, cell-based. A digest of the protocol:
(§2)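 ARPE-19 cells infected with GFP-expressing HCMV and treated with compound at 7.5 µM. Images taken 3 and 6 days post infection, and area of infection calculated from GFP signal. Average of 3 distinct experiments.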

The subject of data set [9] is ARPE-19. Kind of data set: Cytotoxicity in human ARPE-19 cells assessed as cell viability at 100 nM incubated for 96 hrs by CellTiter-Glo Luminescent assay. It counts as cell-based. The note with it: arpe-19, 96 h, 0.1 µM. The essentials:
as §1

Data set [10] has as its system NHDF. The data set is described as follows: Inhibition of retrograde transport in NHDF cells assessed as displacement of STX5 from golgi apparatus at 10 uM by immunofluorescence analysis. The class given is functional, cell-based. To be noted: Homo sapiens. The essentials: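 HDFs exposed to 10 µM compound or DMSO vehicle, fixed in 2% paraformaldehyde for 15 min at room temperature. Blocked in PBS with 10% human serum, 0.5% Tween-20 and 5% glycine, permeabilized with 0.1% Triton X-100. Stained for STX5 and for the Golgi marker p115, DAPI mounting, imaged by confocal microscopy.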

Data set [11] deals with Human betaherpesvirus 5. Kind of data set: Antiviral activity against HCMV TB40/E infected in human NHDF cells assessed as reduction in infectious virus titer compound added 2 hpi and measured after 96 hpi by inverted microscopic analysis. To be noted: Human betaherpesvirus 5, TB40/E.
For data set [12], the system named is NHDF. Kind of data set: Cytotoxicity in human NHDF cells assessed as cell viability at 10 uM incubated for 96 hrs by CellTiter-Glo Luminescent assay. The class given is cell-based. A digest of the protocol: as §1
For data set [13], the system named is ARPE-19. The data set is described as follows: Cytotoxicity in human ARPE-19 cells assessed as cell viability at 100 nM incubated for 96 hrs by XTT Assay. The class given is cell-based. To be noted: arpe-19, 96 h, 0.1 µM. The essentials:
as §1

Data set [14] is described as follows: Cytotoxicity in mouse BALB/3T3 clone A31 cells assessed as cell viability at 100 nM incubated for 96 hrs by XTT Assay. The note with it: balb/3t3 clone a31, 96 h, 0.1 µM. It counts as cell-based. A digest of the protocol: as §1
Data set [15] concerns Human betaherpesvirus 5. Kind of data set: Antiviral activity against HCMV infected in human ARPE-19 cells at 7.5 uM measured after 3 days post infection. The class given is functional, cell-based. The essentials: as §2
For data set [16], the system named is ARPE-19. Kind of data set: Cytotoxicity in human ARPE-19 cells assessed as cell viability at 10 uM incubated for 96 hrs by CellTiter-Glo Luminescent assay. It counts as cell-based. To be noted: arpe-19, 96 h. The essentials:
as §1

For data set [17], the system named is Human betaherpesvirus 5. Kind of data set: Antiviral activity against HCMV TB40/E infected in human assessed as reduction in infectious virus titer at 10 uM compound added 2 hpi and measured after 96 hpi by inverted microscopic analysis.
Data set [18] concerns BALB/3T3 clone A31. Kind of data set: Antiviral activity against mouse polyomavirus A2 strain infected in BALB.3T3 clone A31 cells assessed as viral RNA at 100 nM to 10 uM measured after 24 hpi by RT-PCR analysis. It counts as functional, cell-based. To be noted: Murine polyomavirus, dose microM 0.1-10. A digest of the protocol:
(§3)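 A31 cells in 10% FBS DMEM infected with MuPyV A2 at MOI 1 for 1.5 h at 37°C. Cells washed twice, then exposed to compound (100 nM, 1.0 µM or 10 µM) for 24 h. Total RNA extracted and 2 µg converted to cDNA. LT mRNA measured by qPCR, normalized to TBP and to untreated cells. Two independent experiments, n=4 per condition, mean ± SD, 2-way ANOVA.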

Data set [19] deals with NHDF. The data set is described as follows: Cytotoxicity in human NHDF cells assessed as cell viability at 10 uM incubated for 96 hrs by XTT Assay. It counts as cell-based. A digest of the protocol: as §1
The nature of data set [20]: Cytotoxicity in mouse BALB/3T3 clone A31 cells assessed as cell viability at 10 uM incubated for 96 hrs by XTT Assay. The note with it: balb/3t3 clone a31, 96 h. It counts as cell-based. A digest of the protocol: as §1
The subject of data set [21] is BALB/3T3 clone A31. The data set is described as follows: Antiviral activity against mouse polyomavirus A2 strain infected in BALB.3T3 clone A31 cells assessed as viral RNA at 100 nM measured after 24 hpi by RT-PCR analysis. The note with it: Murine polyomavirus. It counts as functional, cell-based. A digest of the protocol: as §3
The subject of data set [22] is ARPE-19. Kind of data set: Cytotoxicity in human ARPE-19 cells assessed as cell viability at 10 uM incubated for 96 hrs by XTT Assay. To be noted: arpe-19, 96 h. It counts as cell-based. A digest of the protocol:
as §1

In data set [23] the test system is BALB/3T3 clone A31. The data set is described as follows: Antiviral activity against mouse polyomavirus A2 strain infected in BALB.3T3 clone A31 cells assessed as viral RNA at 1 to 10 uM measured after 24 hpi by RT-PCR analysis. It counts as functional, cell-based. The note with it: Murine polyomavirus. The essentials: as §3
The test system of data set [24] is Vero. The data set is described as follows: Cytotoxicity in African green monkey VERO cells assessed as cell viability at 10 uM incubated for 96 hrs by XTT Assay. The note with it: chlorocebus sabaeus. The class given is cell-based. The essentials: as §1

`Cc1nc(-c2ccc(C3N(C)c4ccc(C#N)cc4C(=O)N3c3ccccc3)s2)cs1` (stereo not drawn): the Activity entry is on record as “Non-Toxic” with Vero [1]; “Non-Toxic” in the data set with NHDF [2]; “Non-Toxic” in data set [3]; “Non-Toxic” in the data set on Vero [4]; “Non-Toxic” in the data set on NHDF [5]; “Toxic” in data set [6]. Further, the Activity result with Vero [7] is “Toxic”; with ARPE-19 [9], “Non-Toxic”; in the data set with NHDF [12], “Toxic”; in the data set with ARPE-19 [13], “Non-Toxic”; in data set [14], “Non-Toxic”; in the data set with ARPE-19 [16] it was “Toxic”. The result in the data set on Human betaherpesvirus 5 [8], with Human betaherpesvirus 5 [15], in the data set with Human betaherpesvirus 5 [17] and in the data set with BALB/3T3 clone A31 [18] was Active. Besides, the “STX5 displacement from Golgi (active/inactive call)” value with NHDF [10] is “Active”. Also, the pIC50 (commonly −log10 of the IC50, conventionally taken in molar units) in the data set with Human betaherpesvirus 5 [11] was 7.47.
On to `Cc1nc(-c2ccc(C3N(C)c4ccc(F)cc4C(=O)N3c3ccccc3)s2)cs1` (stereo not drawn), for which, in the data set on Human betaherpesvirus 5 [11], the pIC50 was 7.60.
As for `Cc1nc(-c2ccc(C3Nc4ccc(C#N)cc4C(=O)N3c3ccccc3)s2)cs1` (stereo not drawn), the Activity result with Vero [1] is recorded as “Non-Toxic”; in the data set on NHDF [2] it was “Non-Toxic”; in [3], “Non-Toxic”; in the data set with NHDF [19], “Toxic”; in [20], “Toxic”; in the data set on Vero [4], “Non-Toxic”. The Activity result with NHDF [5] is on record as “Non-Toxic”; in data set [6] it was “Toxic”; with Vero [7], “Toxic”; in the data set on ARPE-19 [22], “Toxic”; in the data set on ARPE-19 [9], “Non-Toxic”; in the data set with NHDF [12] it was “Toxic”. For the same compound, the Activity entry with ARPE-19 [13] was “Non-Toxic”; in data set [14], “Non-Toxic”; with ARPE-19 [16], “Toxic”; in the data set on Vero [24], “Toxic”. Further, the outcome in the data set on BALB/3T3 clone A31 [21] was inactive. In addition, the result with Human betaherpesvirus 5 [8], in the data set with Human betaherpesvirus 5 [15], with Human betaherpesvirus 5 [17] and in the data set on BALB/3T3 clone A31 [23] was Active. For the same compound, the “STX5 displacement from Golgi (active/inactive call)” value with NHDF [10] was “Active”. Moreover, the pIC50 in the data set with Human betaherpesvirus 5 [11] was 7.02.
In the case of `Cc1nc(-c2ccc(C3Nc4ccc([N+](=O)[O-])cc4C(=O)N3c3ccccc3)s2)cs1` (stereo not drawn), the Activity result in the data set with Vero [1] is recorded as “Non-Toxic”; in the data set with NHDF [2], “Non-Toxic”; in [3], “Non-Toxic”; in the data set on NHDF [19], “Toxic”; in data set [20] it was “Toxic”; in the data set with Vero [4], “Non-Toxic”. The Activity result in the data set on NHDF [5] was “Non-Toxic”; in [6], “Toxic”; in the data set with Vero [7] it was “Toxic”; with ARPE-19 [22], “Toxic”; with ARPE-19 [9], “Non-Toxic”; with NHDF [12] it was “Toxic”. In addition, the Activity entry in the data set with ARPE-19 [13] was “Non-Toxic”; in data set [14] it was “Non-Toxic”; in the data set on ARPE-19 [16], “Toxic”; with Vero [24] it was “Toxic”. Also, the outcome in the data set on BALB/3T3 clone A31 [21] was inactive. For the same compound, the result in the data set with Human betaherpesvirus 5 [8], in the data set on Human betaherpesvirus 5 [15], in the data set on Human betaherpesvirus 5 [17] and in the data set on BALB/3T3 clone A31 [23] was Active. Also, the “STX5 displacement from Golgi (active/inactive call)” value in the data set with NHDF [10] is “Active”. In the data set on Human betaherpesvirus 5 [11], the pIC50 was 7.04.
Take `Cc1nc(-c2ccc(C3N(C)c4ccccc4C(=O)N3c3ccccc3)s2)cs1` (stereo not drawn): in the data set with Human betaherpesvirus 5 [11], the pIC50 was 6.41.
As for `Cc1nc(-c2ccc(C3N(C)c4ccc([N+](=O)[O-])cc4C(=O)N3c3ccccc3)s2)cs1` (stereo not drawn), the Activity result is recorded as “Non-Toxic” in the data set with Vero [1]; “Non-Toxic” in the data set on NHDF [2]; “Non-Toxic” in data set [3]; “Toxic” with NHDF [19]; “Toxic” in data set [20]; “Non-Toxic” in the data set on Vero [4]. In addition, the Activity entry is reported as “Non-Toxic” in the data set with NHDF [5]; “Toxic” in data set [6]; “Toxic” in the data set with Vero [7]; “Toxic” with ARPE-19 [22]; “Non-Toxic” in the data set on ARPE-19 [9]; “Toxic” in the data set on NHDF [12]. For the same compound, the Activity result with ARPE-19 [13] was “Non-Toxic”; in [14], “Non-Toxic”; with ARPE-19 [16] it was “Toxic”; with Vero [24], “Toxic”. Moreover, the result in the data set with Human betaherpesvirus 5 [8], in the data set on Human betaherpesvirus 5 [15], in the data set on Human betaherpesvirus 5 [17] and in the data set with BALB/3T3 clone A31 [18] was Active. Moreover, the “STX5 displacement from Golgi (active/inactive call)” value with NHDF [10] was “Active”. The pIC50 with Human betaherpesvirus 5 [11] is 7.67.
